Results on 23 compounds are retold here after ChEMBL document CHEMBL3351741, “Fused heterocycles bearing bridgehead nitrogen as potent HIV-1 NNRTIs. Part 2: discovery of novel [1,2,4]Triazolo[1,5-a]pyrimidines using a structure-guided core-refining approach” (Eur J Med Chem, 2014).

The subject of data set [1] is Human immunodeficiency virus 1. As to the kind of experiment: Antiviral activity against HIV-1 3B infected in human MT4 cells assessed as protection from viral cytopathicity after 5 days by MTT assay. Format: functional, organism-based. The conditions noted are these: Human immunodeficiency virus 1, 3B, MT4, 120 h. The method, boiled down:
(§1)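 MT-4 cells (6 × 10⁵ cells/ml) infected with HIV-1 IIIB or HIV-2 ROD stock at 100-300 CCID₅₀; compounds added as 10× stocks. After 5 days, viability read by MTT reduction at 540 and 690 nm, using median OD of two or three wells. EC₅₀ is the concentration giving 50% protection from viral cytopathicity.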
For orientation: Damage to the host cells serves as the signal in cytopathic effect assays.

For data set [2], the system named is Human immunodeficiency virus 1. Nature of the data set: Antiviral activity against HIV-1 RES056 harboring RT K103N/Y181C double mutant infected in human MT4 cells assessed as protection from viral cytopathicity after 5 days by MTT assay. Format: functional, organism-based. The conditions noted are these: Human immunodeficiency virus 1, RES056, MT4, 120 h. Summed up: (§2)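 MT-4 cells resuspended at 6 × 10⁵ cells/ml, infected with HIV-1 IIIB, RES056 or HIV-2 ROD at 100-300 CCID50, or mock-infected; test compounds added from 10× stocks. After 5 days, viability read by MTT at 540 and 690 nm, median OD of two or three wells. EC50 = 50% protection from cytopathicity; CC50 = 50% viability loss in mock-infected cells; SI = CC50/EC50.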

The test system of data set [3] is Human immunodeficiency virus 2. Nature of the data set: Antiviral activity against HIV-2 ROD infected in human MT4 cells assessed as protection from viral cytopathicity after 5 days by MTT assay. Format: functional, organism-based. The following applies: Human immunodeficiency virus 2, ISOLATE ROD, MT4, 120 h. Summed up: as §1
Data set [4] can be described thus: Cytotoxicity against mock-infected human MT4 cells after 5 days by MTT assay. Format: cell-based. Summed up:
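Mock-infected MT-4 cells (6 × 10⁵ cells/ml) received culture medium in place of virus and were exposed to compounds added as 10× stocks. After 5 days, viability was read by MTT at 540 and 690 nm, using median OD of two or three wells. CC₅₀ is the concentration cutting viability by 50%. '>' marks the highest concentration tested without cytotoxicity.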
On the technique in general: Tetrazolium dyes change colour on reduction, which living cells bring about.

Data set [5] is described as follows: Selectivity index, ratio of CC50 for mock-infected human MT4 cells to EC50 for HIV-1 3B infected in human MT4 cells. Format: toxicity, cell-based. The conditions noted are these: mock-infected and infected with HIV-1 3B, read-out: Ratio CC50/EC50. Summed up:
as §2

Data set [6] is described as follows: Selectivity index, ratio of CC50 for mock-infected human MT4 cells to EC50 for HIV-1 RES056 harboring RT K103N/Y181C double mutant infected in human MT4 cells. Format: toxicity, cell-based. The conditions noted are these: read-out: Ratio CC50/EC50. Summed up:
as §2

A short description of data set [7]: Selectivity index, ratio of CC50 for mock-infected human MT4 cells to EC50 for HIV-2 ROD infected in human MT4 cells. Format: toxicity, cell-based. The following applies: mock-infected and infected with HIV-2 ROD, read-out: Ratio CC50/EC50. The method, boiled down: as §2
Data set [8] concerns Human immunodeficiency virus 1. As to the kind of experiment: Antiviral activity against HIV-1 harboring wild-type reverse transcriptase. Format: functional, organism-based.
Data set [9] deals with Human immunodeficiency virus 1. As to the kind of experiment: Antiviral activity against HIV-1 harboring RT Y181C mutant. Format: functional, organism-based.
Data set [10] relates to Human immunodeficiency virus 1. As to the kind of experiment: Antiviral activity against HIV-1 harboring RT Y188L mutant. Format: functional, organism-based.
The subject of data set [11] is Human immunodeficiency virus 1. As to the kind of experiment: Antiviral activity against HIV-1 harboring RT K103N/Y181C double mutant. Format: functional, organism-based.

Each structure is given as a SMILES string.

What is called EC50 is the concentration that produces a half-maximal response. What is called CC50 is the concentration giving 50% cytotoxicity. The low end stands for greater toxicity to the cells, the high end for lower toxicity to the cells. In the case of `Cc1cc(Br)c(Oc2cc(Nc3ccc(C#N)cc3)nc3ncnn23)c(Br)c1`, the concentration giving a half-maximal response (EC50) in data set [1] is 0.05 µM; in data set [2] it was greater than 192 µM; in data set [3], greater than 192 µM. Moreover, the CC50 at 120 h in data set [4] worked out at 192 µM. For the same compound, the selectivity ratio in data set [5] was 3620; in data set [6] it was less than 1; in [7] it was less than 1.
With `Cc1cc(Br)cc(C)c1Oc1cc(Nc2ccc(C#N)cc2)nc2ncnn12`, the EC50 is 0.23 µM in [1], greater than 136 µM in data set [2] and greater than 136 µM in [3]. The compound further registered a CC50 at 120 h in data set [4] of 136 µM. Moreover, the selectivity ratio in data set [5] is 579; in data set [6], less than 1; in data set [7], less than 1.
Take `N#Cc1ccc(Nc2cc(Oc3c(Cl)cc(Cl)cc3Cl)nc3ncnn23)cc1`: the 50% effective concentration (EC50) is 0.3 µM in [1], greater than 32 µM in data set [2] and greater than 32 µM in [3]. Also, the CC50 at 120 h in data set [4] was determined as 32 µM. Further, the figures for the selectivity ratio in [5], in data set [6] and in [7] were 109, less than 1 and less than 1, respectively.
For `N#Cc1ccc(Nc2cc(Oc3c(Br)cc(Br)cc3Br)n3ncnc3n2)cc1`, the half-maximal effective concentration (EC50) in data set [1] is 0.3 µM; in [2], greater than 47 µM; in data set [3], greater than 47 µM. In addition, in [4], the CC50 at 120 h was 47 µM. For the same compound, the selectivity ratio in [5] is 142; in [6], less than 1; in data set [7], less than 1.
`Cc1cc(C#N)cc(C)c1Oc1nc(Nc2ccc(C#N)cc2)nc2[nH]ccc12`: the EC50 in data set [8] is 0.00016 µM; in [9], 0.0045 µM; in data set [10], 0.004 µM; in data set [11], 0.0078 µM.
Turning to `Cc1cc(C)c(Nc2cc(Nc3ccc(C#N)cc3)nc3ncnn23)c(C)c1`, the figures for the EC50 in [1], in data set [2] and in data set [3] were 0.02 µM, 7.6 µM and greater than 190 µM, respectively. The compound further gave a cytotoxic concentration (CC50) at 120 h in data set [4] of 190 µM. In addition, the selectivity ratio in data set [5] is 8990; in data set [6], 25; in [7], less than 1.
On to `N#Cc1ccc(Nc2cc(Oc3c(Cl)cccc3Cl)n3ncnc3n2)cc1`, for which the half-maximal effective concentration (EC50) in data set [1] was 3.4 µM; in [2], greater than 150 µM; in data set [3], greater than 150 µM. Moreover, the CC50 at 120 h in data set [4] turned out to be 150 µM. The results for the selectivity ratio in data set [5], in data set [6] and in data set [7] were 44, less than 1 and less than 1, respectively.
For `Cc1cc(C)c(Oc2cc(Nc3ccc([N+](=O)[O-])cc3)nc3ncnn23)c(C)c1`, the values for the EC50 in data set [1], in [2] and in data set [3] were 0.6 µM, greater than 33 µM and greater than 33 µM, respectively. The compound also displayed a cytotoxic concentration (CC50) at 120 h in data set [4] of 33 µM. For the same compound, the selectivity ratio in data set [5] was 57; in data set [6], less than 1; in [7], less than 1.
Regarding `Cc1cccc(C)c1Oc1cc(Nc2ccc(C#N)cc2)nc2ncnn12`, the EC50 was 1.3 µM in data set [1], greater than 233 µM in data set [2] and greater than 233 µM in [3]. For the same compound, the half-maximal cytotoxic concentration (CC50) at 120 h in data set [4] was 233 µM. Further, the selectivity ratio is 182 in data set [5], less than 1 in data set [6] and less than 1 in data set [7].
`Cc1cc(C)c(Oc2cc(Nc3ccc(C#N)cc3)n3ncnc3n2)c(C)c1`: the values for the half-maximal effective concentration (EC50) in data set [1], in data set [2] and in data set [3] were 0.07 µM, no less than 50 µM and greater than 106 µM, respectively. The CC50 at 120 h in data set [4] was 106 µM. For the same compound, the selectivity ratio in [5] is 1450; in data set [6], no more than 2; in [7] it was less than 1.
Turning to `CC(C)Nc1cccnc1N1CCN(C(=O)c2cc3cc(NS(C)(=O)=O)ccc3[nH]2)CC1` [DELAVIRDINE], the values for the EC50 in data set [1] and in data set [2] were 0.07 µM and greater than 36 µM, respectively. Besides, the 50% cytotoxic concentration (CC50) at 120 h in data set [4] was greater than 36 µM. Also, the selectivity ratio in [5] was greater than 494; in data set [6], 1.
With `Cc1cc(C)c(Oc2cc(Nc3ccc(Cl)cc3)nc3ncnn23)c(C)c1`, the EC50 in [1] was 0.05 µM; in data set [2], greater than 46 µM; in data set [3] it was greater than 46 µM. Further, the 50% cytotoxic concentration (CC50) at 120 h in [4] was 46 µM. Moreover, the selectivity ratio in [5] was 864; in [6], less than 1; in data set [7], less than 1.
Consider `Cc1ccc(Nc2cc(Oc3c(C)cc(C)cc3C)n3ncnc3n2)cc1`, for which the EC50 is 0.07 µM in data set [1], greater than 47 µM in data set [2] and greater than 47 µM in data set [3]. This compound displayed a CC50 at 120 h in data set [4] of 47 µM. Moreover, the figures for the selectivity ratio in data set [5], in [6] and in data set [7] were 649, less than 1 and less than 1, respectively.
As for `Cc1cccc(C)c1Oc1cc(Nc2ccc(C#N)cc2)n2ncnc2n1`, the EC50 in [1] is 1.5 µM; in [2], greater than 253 µM; in [3], greater than 253 µM. Moreover, the half-maximal cytotoxic concentration (CC50) at 120 h in [4] is 253 µM. The selectivity ratio in [5] was 170; in data set [6] it was less than 1; in data set [7], less than 1.
`COc1ccc(Nc2cc(Oc3c(C)cc(C)cc3C)n3ncnc3n2)cc1`: the EC50 in data set [1] is 0.2 µM; in data set [2], greater than 37 µM; in [3], greater than 37 µM. Also, the CC50 at 120 h in data set [4] amounted to 37 µM. Moreover, the selectivity ratio in data set [5] is 165; in [6], less than 1; in data set [7], less than 1.
For `Cc1ccnc2c1NC(=O)c1cccnc1N2C1CC1` [NEVIRAPINE], the concentration giving a half-maximal response (EC50) in [1] was 0.15 µM; in [2] it was 2.9 µM. This compound gave a CC50 at 120 h in data set [4] greater than 15 µM. In addition, the selectivity ratio in data set [5] was greater than 14; in data set [6], greater than 5.
For the compound `Cc1cc(Br)cc(C)c1Oc1cc(Nc2ccc(C#N)cc2)n2ncnc2n1`, the EC50 in data set [1] is 0.3 µM; in data set [2], greater than 128 µM; in [3], greater than 128 µM. Besides, half-maximal cytotoxicity in [4] (CC50 at 120 h) was put at 128 µM. For the same compound, the selectivity ratio is 427 in data set [5], less than 1 in [6] and less than 1 in [7].
With `N#Cc1ccc(Nc2cc(Oc3c(F)cc(F)cc3F)nc3ncnn23)cc1`, the EC50 in [1], in [2] and in data set [3] was greater than 174 µM each time. Moreover, the CC50 at 120 h in data set [4] stood at 174 µM. Besides, the selectivity ratio in [5], in data set [6] and in [7] was less than 1 in each case.
Consider `Cc1cc(Cl)cc(C)c1Oc1cc(Nc2ccc(C#N)cc2)nc2ncnn12`, for which the results for the EC50 in data set [1], in [2] and in data set [3] were 0.4 µM, greater than 104 µM and greater than 104 µM, respectively. Also, in [4], the cytotoxic concentration (CC50) at 120 h was determined as 104 µM. Moreover, the selectivity ratio in data set [5] was 256; in data set [6], less than 1; in data set [7] it was less than 1.
In the case of `N#Cc1ccc(Nc2cc(Oc3c(Cl)cc(Cl)cc3Cl)n3ncnc3n2)cc1`, the EC50 in data set [1] is 0.6 µM; in data set [2] it was greater than 29 µM; in data set [3], greater than 29 µM. This compound showed a 50% cytotoxic concentration (CC50) at 120 h in data set [4] of 29 µM. Further, the selectivity ratio in data set [5] was 47; in [6], less than 1; in data set [7], less than 1.
As for `Cc1cc(C#N)cc(C)c1Oc1nc(Nc2ccc(C#N)cc2)nc2cc[nH]c12`, the EC50 came to 0.00025 µM in data set [8], 0.0014 µM in data set [9], 0.0011 µM in data set [10] and 0.0038 µM in data set [11].
Turning to `Cc1cc(C)c(Oc2cc(Nc3ccc(C#N)cc3)nc3ncnn23)c(C)c1`, the 50% effective concentration (EC50) is 0.05 µM in [1], greater than 164 µM in [2] and greater than 164 µM in [3]. The same compound gave a cytotoxic concentration (CC50) at 120 h in data set [4] of 164 µM. The selectivity ratio is 3200 in data set [5], less than 1 in [6] and less than 1 in data set [7].
On to `Cc1cccc(C)c1Nc1cc(Nc2ccc(C#N)cc2)nc2ncnn12`, for which the values for the 50% effective concentration (EC50) in data set [1], in data set [2] and in [3] were 2.1 µM, greater than 272 µM and greater than 272 µM, respectively. The same compound yielded a cytotoxic concentration (CC50) at 120 h in [4] of 272 µM. In addition, the selectivity ratio in data set [5] was 127; in [6] it was less than 1; in data set [7], less than 1.
